Measurements: paper PMC4013422 (Chinese Journal of Cancer, 2011)

Columns and labels:
[1] = system: skin lesions (basal cell carcinomas) of Krt6a-cre: Ptch1^neo/neo mice; assay: Topical treatment of basal cell carcinomas, tumor area by HE/ImageJ; format: in vivo, mouse
[2] = Solubility in deionized water
[3] = system: Hh signaling-dependent motor neuron differentiation (E14Tg2a.4 embryonic stem cells); format: cell-based, mouse
In short: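 Mouse E14Tg2a.4 ES cells seeded at 5 × 10^5 cells/mL in ES medium without LIF on ultra-low-adhesion plates for 2 days to form embryoid bodies. Motor neurons induced with retinoic acid 100 nmol/L plus purmorphamine 2.5 µmol/L for 5–7 days, with test compound in the induction medium. Read-outs: Hb9 immunofluorescence, and real-time PCR of Hip, FoxA2, Olig2 and Hb9.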

[4] = system: Hh target genes in skin of Krt6a-cre: Ptch1^neo/neo mice; assay: Hh target gene expression in treated skin; format: in vivo, mouse; conditions: Figure 5C
In short: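 Tumour-bearing transgenic mice received test compound in 70% ethanol, applied topically to the abdominal skin daily for 21 days; 70% ethanol on the mid-belly served as control. Skin halves were frozen at –80°C. TRIzol total RNA (1 µg) was reverse-transcribed. Gene-specific probes were used for qPCR, with triplicate CT values analysed by the comparative CT method, normalised to 18S RNA and expressed relative to a calibrator.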

[5] = Plasma half-life from mouse blood samples; format: in vivo; conditions: intraperitoneal

3-Keto-N- (aminoethyl-aminocaproyl-dihydro-cinnamoyl) (KAAD)-Cyc [KAAD-Cyc]
Reduction of tumor area ([1]; KAAD-Cyc (1 µmol/L topical per methods), data not shown): more than half
Solubility in water [2]: not water soluble

CC1=C2C[C@H]3[C@@H](CC=C4C[C@@H](O)CC[C@@]43C)[C@@H]2CC[C@]12O[C@@H]1C[C@H](C)CN[C@H]1[C@H]2C [Cyc, Cyclopamine]
IC50 ([3]; Mus musculus, Neuron, read-out: IC50, inhibitory activity for Hh signaling-dependent motor neuron differentiation): 300 nM
Effect on motor neuron differentiation / expression of differentiation markers ([3]; compound at 50 nmol/L): no significant effects
Hedgehog target gene expression (HIP and Ptch1), RT-PCR [4]: little effects
Maximum reduction in tumor area ([1]; Cyc treatment group, topical daily for 21 days): less than 5%
half-life [5]: 1 to 4 h
